Source: PubChem (several laboratories)
TNAP act hiacc: increases human TNAP activity under high phosphate acceptor concentration. purified TNAP, CDP-star luminescence, 1 M DEA, 30 min; stronger effect = higher value; 0 = EDTA background, 1 = DMSO-only activity. 200,000 tested, under 10 active. AID 1136. activation factor at 20 µM. P05186;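 active = activation factor at least 2 at 20 µM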
Target sequence (P05186 whole entry, looked up): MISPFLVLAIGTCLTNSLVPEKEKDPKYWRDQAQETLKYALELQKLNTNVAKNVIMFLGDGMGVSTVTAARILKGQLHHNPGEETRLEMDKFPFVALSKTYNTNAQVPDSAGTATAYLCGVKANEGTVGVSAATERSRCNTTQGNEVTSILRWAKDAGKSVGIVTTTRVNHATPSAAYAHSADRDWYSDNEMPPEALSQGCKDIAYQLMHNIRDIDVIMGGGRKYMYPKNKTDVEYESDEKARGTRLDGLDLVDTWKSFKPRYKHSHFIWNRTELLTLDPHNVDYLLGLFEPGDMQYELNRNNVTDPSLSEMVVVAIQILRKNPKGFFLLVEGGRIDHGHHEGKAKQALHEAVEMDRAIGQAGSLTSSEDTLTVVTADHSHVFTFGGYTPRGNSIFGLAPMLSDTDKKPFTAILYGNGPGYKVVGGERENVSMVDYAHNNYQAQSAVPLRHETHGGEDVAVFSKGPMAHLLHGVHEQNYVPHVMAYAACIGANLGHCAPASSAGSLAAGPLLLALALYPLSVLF
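Test system – human TNAP · Doses – 20 µM single point · Incubation – 30 min, room temperature · Signal – luminescent substrate turnover signal · Read-out basis – activation factor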
TNAP inh hi DEA: inhibitors of human TNAP at high phosphate acceptor concentration; P05186; purified TNAP, CDP-star luminescence, 1 M DEA; inhibition, % at 20 µM; 200,000 compounds, 0.03% hits; AID 1135;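 active = over 50% inhibition of tissue-nonspecific alkaline phosphatase at 20 µM in the single-dose screen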;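 note: plate controls were DMSO wells for no effect and EDTA-quenched wells as full inhibition for full effect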
WT yeast gro inh: growth inhibition of WT yeast, mitochondrial fusion screen; 190,000 compounds, 2.1% hits; mitochondrial fusion phenotypic screen, WT strain; inhibition, % at 10 µM; in the data active = inhibition above about 58%; tested in S. cerevisiae
TNAP inh noacc: inhibitors of human TNAP without phosphate acceptor; purified TNAP, CDP-star luminescence, 30 min; AID 1012; 200,000 compounds, 0.26% hits; inhibition, % at 20 µM;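 active = tissue-nonspecific alkaline phosphatase inhibition above about 50% at 20 µM in the single-dose screen, limit read from the data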;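 note: 0% = DMSO negative control and 100% = EDTA positive control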
Arbovirus inh: arbovirus infection inhibition | inhibition, % at 10 µM | 200,000 compounds, 0.37% hits | arbovirus infection cell-based antiviral screen | AID 1251; in the data active = inhibition above about 30%
* = called active by the depositor; . = no result shown. An excerpt weighted towards active compounds, which were near 2.6% of everything screened.

SMILES	TNAP act hiacc	TNAP inh hi DEA	WT yeast gro inh	TNAP inh noacc	Arbovirus inh
COc1ccc(N(CC(=O)NCc2ccccc2)C(=O)Cn2nnc(-c3ccccc3F)n2)cc1OC	1	-3.9	-8.1	-7.1	1.7
CCOC(=O)c1c(-c2ccccc2)csc1NC(=O)/C(C#N)=C/c1ccc(O)c(OC)c1	0.6	36.7	12.6	22.8	-39.7
COc1ccccc1N1CCN(C(=O)CN(C)S(=O)(=O)c2cc(C)ccc2OC)CC1	1	-0.8	2.4	-1.6	-0.8
Cc1cc2cc(CCNC(=O)c3ccc(Br)o3)c(=O)[nH]c2cc1C	1	-3.0	95.8*	-5.5	0.5
CCn1c2ccccc2c2nc3ccccc3nc21	1	-3.0	10.2	-6.1	6.7
COc1ccc(/C=N/n2cnnc2SCc2ccccc2)cc1	1.1	-7.4	12.1	-10.0	0.5
CCN(CC(=O)NC(C)C)C(=O)[C@H](C)NC(=O)c1ccc(Br)cc1	1	1.2	-3.3	7.5	26.4
CCOc1cc(/C=C2\SC(=S)N(Nc3ccccc3)C2=O)ccc1O	0.5	49.4	68.6*	37.9	-30.2
C=CCNC(=S)NNC(=O)COc1ccc(Cl)cc1Cl	0.9	9.7	67.8*	14.6	-0.8
N#CC(c1ccc(Cl)cc1)c1ccc2c(C(F)(F)F)cc(C(F)(F)F)nc2n1 (stereo not given)	0.9	10.7	85.0*	12.3	-29.4
Cc1cccc(N2CCN(C(=O)Cn3nc(Cc4ccncc4)c4ccccc4c3=O)CC2)c1C	.	.	-9.0	.	-1.2
N#C/C(=C/c1cn(-c2ccccc2)nc1-c1cccc(OCc2ccccc2)c1)C(=O)NCCCn1ccnc1	1	1.8	12.3	-14.1	-37.8
C/C(=N\NC(=S)NC1CCCCC1)c1ccc(OC(F)F)cc1OC(F)F	1	-2.6	65.9*	-21.3	-1.1
Nc1nc(-c2cccc(Br)c2)cs1	1	-0.3	71.1*	-4.4	-16.6
CCOCCCNC(=S)NCCCNc1nc2c(C)c(C)ccc2cc1C#N	1	0.5	73.6*	-19.1	-23.6
Cc1ccc2c(c1)c1c(n2CC(O)Cn2nc(C)c(Br)c2C)CCCC1 (stereo not given)	1	-1.4	76.2*	-6.9	-37.5
OC1CCN(c2c3c(nc4cc(-c5ccc(Cl)cc5)nn24)CCC3)CC1	1	-2.6	-3.2	-4.6	-3.8
COc1ccc(CNc2oc(COc3ccc(Cl)cc3)nc2C#N)cc1	1.1	-9.5	70.8*	-12.7	-24.0
COc1cccc(-n2c([S-])c(C(=O)Nc3ccc(C(F)(F)F)cc3)[n+]3ccccc23)c1	1	2.9	11.7	2.1	5.9
CC(C)Cc1csc(NC(=O)c2ccccc2Cl)c1C(=O)O	1.1	-7.6	-29.0	-8.0	66.1*
NS(=O)(=O)c1cccc(NC(=O)CSc2nc3ccc(Cl)cc3[nH]2)c1	0.9	8.9	2.6	66.9*	17.9
COCCCn1c(SCC(=O)NC2CCCCC2)nnc1-c1ccncc1	1	-4.3	-30.6	-12.5	4.9
Cc1nnc(Sc2nc3c(c(=O)[nH]c(=O)n3C)n2Cc2ccccc2Cl)s1	.	.	15.7	.	15.8
S=C(NCCNCc1ccccc1)NC1CCCCC1	1.1	-8.5	62.5*	-36.8	-21.6
CNC(=S)N1CCN(C(c2ccccc2)c2ccccc2)CC1	1	-0.7	70.3*	-2.8	-7.7
SMILES	TNAP act hiacc	TNAP inh hi DEA	WT yeast gro inh	TNAP inh noacc	Arbovirus inh
N#CC(c1ccc(Cl)cc1)(c1ncc(C(F)(F)F)cc1Cl)N1CCOCC1 (stereo not given)	1	1.7	69.9*	-0.6	-0.4
CCOC(=O)c1c(C)[nH]c(C2=NNC(=Nc3cccc(Cl)c3)SC2)c1C	1	-3.7	63.4*	3.8	-23.7
CC(c1cccs1)N(Cc1ccco1)C(=S)Nc1ccc(F)c(Cl)c1 (stereo not given)	1.1	-7.5	78.5*	-14.9	-6.9
CCOC(=O)CCCNC(=O)COC(=O)c1cccc(F)c1	1	0.2	0.0	-8.1	-0.1
N=c1c2c(n(Cc3ccc(F)cc3)c3c1CCC3)CCC2	1.1	-6.9	65.6*	-10.3	9.7
CCN(C(=O)COC(=O)/C=C/c1c(C)nn(Cc2ccc(C)cc2)c1C)C1CCS(=O)(=O)C1 (stereo not given)	1	0.6	-11.6	-1.0	11.0
COC(=O)c1sc(S(=O)(=O)Nc2ccc(Br)cc2)c(C(=O)OC)c1C	1	-2.7	49.7	-14.9	24.4
CCCN(Cc1ccccc1)C(=S)Nc1ccc(F)cc1	1	-1.5	34.7	-10.5	8.7
CS(=O)(=O)c1nc2ccccc2n1Cc1ccccc1	1	-0.5	93.8*	-8.1	2.0
